# According to ChEMBL document CHEMBL3046392, “Antifungal activities of N-arylbenzenesulfonamides against phytopathogens and control efficacy on wheat leaf rust and cabbage club root diseases” (Biosci Biotechnol Biochem, 2002):
# Columns and labels:
# Type in all cases: functional
# Phytophthora capsici [1] = assay: Antifungal activity against Phytophthora capsici assessed as mycelial growth inhibition after 2 to 6 days; details: read-out: ED50 (the source's name)
# How it was run: (§1)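 Serially diluted compound was mixed into 1/5-strength PDA plates at […]. A 5-mm agar plug of each fungus was placed at the plate centre, with three replicate plates per concentration per fungus. Plates were incubated at 25 °C for 2–6 days, radial growth was measured, and ED₅₀ for mycelial growth inhibition was derived by probit analysis.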
# Globisporangium ultimum = assay: Antifungal activity against Pythium ultimum assessed as mycelial growth inhibition after 2 to 6 days; details: read-out: ED50 (the source's name); how it was run: as §1
# Botrytis cinerea [2] = assay: Antifungal activity against Botryotinia fuckeliana assessed as mycelial growth inhibition after 2 to 6 days; details: read-out: ED50 (the source's name); how it was run: as §1
# Rhizoctonia solani = assay: Antifungal activity against Rhizoctonia solani assessed as mycelial growth inhibition after 2 to 6 days; details: read-out: ED50 (the source's name); how it was run: as §1
# Plasmodiophora brassicae [3] = assay: Antifungal activity against Plasmodiophora brassicae in cabbage seedlings transplanted after soil infestation with fungus followed by compound application to soil assessed as cabbage club root disease control efficacy at 56 ug/ml measured after 35 days post fungal inoculation
# How it was run: (§2)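 Soil was inoculated with P. brassicae spore suspension (2×10⁶ spores/ml), then cabbage seedlings were transplanted. 10 ml of each compound solution was applied to assess disease suppression. Disease severity was assessed 35 days after inoculation, with control value calculated relative to untreated plants.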
# Botrytis cinerea [4] = assay: Antifungal activity against Botryotinia fuckeliana infected compound pre-treated tomato seedlings at second-leaf stage assessed as tomato gray mould disease control values at 50 ug/ml measured after 3 to 4 days post fungal inoculation
# How it was run: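 Greenhouse-grown potted tomato seedlings at second-leaf stage were sprayed with compound in water+methanol (95+5) with Tween 20 (250 mg/l), left 24 h, then spray-inoculated with B. cinerea spore suspension. Plants were kept in the dark at 25 °C, 100% RH. Severity was scored after 3–4 days, and control value = 100 × (untreated − treated severity)/untreated severity.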
# Phytophthora capsici [5] = assay: Antifungal activity against Phytophthora capsici infected on compound pre-treated tomato seedlings at second-leaf stage assessed as tomato late blight disease control values at 50 ug/ml measured after 3 to 4 days post fungal inoculation
# Blumeria hordei = assay: Antifungal activity against Blumeria graminis f. sp. hordei infected compound pre-treated barley seedlings at first-leaf stage assessed as barley powdery mildew disease control values at 50 ug/ml measured after 7 days post fungal inoculation
# How it was run: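 Pot-grown barley seedlings at first-leaf stage were sprayed with compound dissolved in water+methanol (95+5) containing Tween 20 (250 mg/l), left 24 h, then inoculated with the powdery mildew fungus. Control value = 100 × (untreated − treated severity)/untreated severity.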
# Puccinia recondita = assay: Antifungal activity against Puccinia recondita infected on compound pre-treated wheat seedlings at first-leaf stage assessed as wheat leaf rust disease control values at 50 ug/ml measured after 7 days post fungal inoculation
# How it was run: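 First-leaf wheat seedlings were sprayed with compound in water+methanol (95+5) with Tween 20 (250 mg/l) and left 24 h. They were sprayed with P. recondita spores (0.67 g/l, Tween 20 250 mg/l) and kept 1 day in a moist chamber at 20 °C, then moved to an incubation room. Infected leaf area was rated 7 days post-inoculation and converted to a control value relative to untreated plants.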
# Plasmodiophora brassicae [6] = assay: Antifungal activity against Plasmodiophora brassicae in cabbage seedlings transplanted after soil infestation with fungus followed by compound application to soil assessed as cabbage club root disease control efficacy at 167 ug/ml measured after 35 days post fungal inoculation; how it was run: as §2
# Plasmodiophora brassicae [7] = assay: Antifungal activity against Plasmodiophora brassicae in cabbage seedlings transplanted after soil infestation with fungus followed by compound application to soil assessed as cabbage club root disease control efficacy at 19 ug/ml measured after 35 days post fungal inoculation; how it was run: as §2
# Corticium = assay: Antifungal activity against Corticium sasaki Matsu infected compound pre-treated rice seedlings at third-leaf stage assessed as rice sheath blight disease control values at 50 ug/ml measured after 4 days post fungal inoculation
# How it was run: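 Rice seedlings at third-leaf stage were sprayed with compound in water+methanol (95+5) plus Tween 20 (250 mg/l) and left 24 h. They were inoculated with 7-day-old wheat–rice bran cultures of C. sasaki and held 4 days dark at 25 °C, 100% RH, then 4 days in a growth chamber (25 °C, 100% RH, 12 h light). Control value was calculated from disease severity relative to untreated plants.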
# Plasmodiophora brassicae [8] = assay: Antifungal activity against Plasmodiophora brassicae in cabbage seedlings transplanted after soil infestation with fungus followed by compound application to soil assessed as cabbage club root disease control efficacy at 500 ug/ml measured after 35 days post fungal inoculation; how it was run: as §2
# Pyricularia grisea = assay: Antifungal activity against Magnaporthe grisea infected on compound pre-treated rice seedlings at second-leaf stage assessed as rice blast disease control values at 50 ug/ml measured after 5 days post fungal inoculation
# How it was run: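 Rice seedlings grown in greenhouse pots at 25±5 °C, sprayed with compound in water+methanol (95+5) containing Tween 20 (250 mg/l) as wetting agent, left 24 h, then inoculated with M. grisea. Disease severity read as percentage infected leaf area 5 days after inoculation. Control value (%) = 100 × (untreated severity − treated severity)/untreated severity.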
SMILES,EC50 (Phytophthora capsici [1]),EC50 (Globisporangium ultimum),EC50 (Botrytis cinerea [2]),EC50 (Rhizoctonia solani),Efficacy (Plasmodiophora brassicae [3]),Activity (Botrytis cinerea [4]),Activity (Phytophthora capsici [5]),Activity (Blumeria hordei),Activity (Puccinia recondita),Efficacy (Plasmodiophora brassicae [6]),Efficacy (Plasmodiophora brassicae [7]),Activity (Corticium),Efficacy (Plasmodiophora brassicae [8]),Activity (Pyricularia grisea),Activity (Plasmodiophora brassicae [8])
O=S(=O)(Nc1ccc(F)c(C(F)(F)F)c1)c1ccccc1,5.6 µg/mL,13.5 µg/mL,10.7 µg/mL,16.8 µg/mL,,,,,,,,,,,
O=[N+]([O-])c1cccc(S(=O)(=O)Nc2ccc(F)c(C(F)(F)F)c2)c1,60.8 µg/mL,10.1 µg/mL,3.5 µg/mL,6 µg/mL,,,,,,,,,,,
O=[N+]([O-])c1ccc(NS(=O)(=O)c2ccccc2)c(Cl)c1,9 µg/mL,5.4 µg/mL,28 µg/mL,14.4 µg/mL,83%,0%,0%,2%,9%,82%,17%,0%,95%,3%,
O=S(=O)(Nc1ccccc1)c1ccccc1 [PHENYL(PHENYLSULFONYL)AMINE],66.6 µg/mL,75.4 µg/mL,239 µg/mL,68.9 µg/mL,,,,,,,,,,,
O=[N+]([O-])c1cccc(S(=O)(=O)Nc2ccc([N+](=O)[O-])cc2C(F)(F)F)c1,233 µg/mL,155 µg/mL,,26.2 µg/mL,,,,,,,,,,,
O=[N+]([O-])c1cccc(S(=O)(=O)Nc2ccc([N+](=O)[O-])cc2Cl)c1,7 µg/mL,7.2 µg/mL,63.6 µg/mL,34.8 µg/mL,,,,,,,,,,,
O=[N+]([O-])c1ccc(NS(=O)(=O)c2ccccc2)c(C(F)(F)F)c1,18.5 µg/mL,19.3 µg/mL,33.1 µg/mL,28.5 µg/mL,,,,,,,,,,,
O=[N+]([O-])c1ccc(NS(=O)(=O)c2ccc(Cl)c(C(F)(F)F)c2)c(Cl)c1 [FLUSULFAMIDE],,,,,17%,,,,,42%,0%,,,,62%
O=S(=O)(Nc1ccc(C(F)(F)F)cc1)c1ccccc1,14.6 µg/mL,11.7 µg/mL,14.8 µg/mL,24.1 µg/mL,0%,0%,0%,0%,0%,0%,0%,0%,0%,0%,
O=[N+]([O-])c1ccc(NS(=O)(=O)c2ccccc2)cc1,10.3 µg/mL,6.9 µg/mL,65.7 µg/mL,42.3 µg/mL,,,,,,,,,,,
